Test results taken from ChEMBL document CHEMBL1949593, “Stilbene-chalcone hybrids: design, synthesis, and evaluation as a new class of antimalarial scaffolds that trigger cell death through stage specific apoptosis” (J Med Chem, 2012).

Assays:
[1] = tested on: Plasmodium falciparum; assay: Antimalarial activity against ring stage chloroquine-resistant Plasmodium falciparum INDO infected in human O positive erythrocytes after 48 hrs by SYBR green 1 fluorescence assay; format: functional, organism-based
Summary of the method: (§1)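 Ring-stage cultures were sorbitol-synchronized in O+ human erythrocytes in RPMI 1640 with 0.5% Albumax, hypoxanthine and gentamicin, then plated at 2% hematocrit and 1% parasitemia. Drugs were tested at 0–100 μM (final DMSO 0.4%) in triplicate for 48 h at 37 °C under 5% O2/5% CO2/90% N2. Read-out was SYBR Green I (ex 497/em 520 nm). IC50 was read visually as 50% growth inhibition, with chloroquine as control.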

[2] = Therapeutic index, ratio of IC50 for […] cells to IC50 for ring stage chloroquine-sensitive Plasmodium falciparum 3D7; format: cell-based; conditions: mouse, read-out: Ratio IC50
Summary of the method: (§2)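 HeLa or L929 fibroblasts were seeded at 10^4 cells per well in RPMI with 10% FBS, left overnight, then exposed 24 h at 37 °C, 5% CO2. MTT was added for 3 h; formazan was dissolved in DMSO and read at 570 nm. IC50 came from dose–response curves. Index = IC50(mammalian)/IC50(Pf 3D7, SYBR Green assay).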

[3] = Inhibition of Plasmodium falciparum falcipain-2 using benzyloxycarbonyl-Phe-Arg-7-amino-4-methyl coumarin hydrochloride as substrate preincubated for 10 mins prior substrate addition by fluorimetric assay
Summary of the method: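 Recombinant falcipain-2 (2 μg) was preincubated 10 min at room temperature with or without compound, in triplicate. Buffer was 100 mM sodium acetate pH 5.5 with 10 mM DTT and 1% final DMSO. Z-Phe-Arg-AMC was then added at 10 μM final. AMC release was read at ex 355/em 460 nm. IC50 was taken by visual matching of 50% inhibition.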

[4] = tested on: Plasmodium falciparum; assay: Antimalarial activity against ring stage chloroquine-resistant Plasmodium falciparum Dd2 infected in human O positive erythrocytes after 48 hrs by SYBR green 1 fluorescence assay; format: functional, organism-based; conditions: Dd2, 48 h; summary of the method: as §1
[5] = Resistance index, ratio of IC50 for ring stage chloroquine-resistant Plasmodium falciparum Dd2 to IC50 for ring stage chloroquine-sensitive Plasmodium falciparum 3D7; format: functional
[6] = Resistance index, ratio of IC50 for ring stage chloroquine-resistant Plasmodium falciparum INDO to IC50 for ring stage chloroquine-sensitive Plasmodium falciparum 3D7; format: functional
[7] = tested on: Plasmodium falciparum; assay: Antimalarial activity against ring stage chloroquine-sensitive Plasmodium falciparum 3D7 infected in human O positive erythrocytes after 48 hrs by SYBR green 1 fluorescence assay; format: functional, organism-based; conditions: 3D7, 48 h
Summary of the method: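 P. falciparum 3D7 in O+ human erythrocytes in complete RPMI with Albumax at 37 °C under 5% O2/5% CO2. Culture was sorbitol-synchronized to rings and plated at 2% hematocrit, 1% parasitemia. Drug range was 0–100 μM with 0.4% final DMSO, in triplicate. After 48 h, SYBR Green I fluorescence was read (ex 497/em 520 nm). IC50 was taken by visual matching of 50% growth inhibition.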

[8] = Therapeutic index, ratio of IC50 for human HeLa cells to IC50 for ring stage chloroquine-sensitive Plasmodium falciparum 3D7; format: cell-based; conditions: read-out: Ratio IC50; summary of the method: as §2

For `COc1cc(OC)c(C(=O)/C=C/c2ccc(/C=C/c3cc(OC)c(O)c(OC)c3)cc2)cc1OC`, the IC50 [1] was 2.58 µM, the selectivity ratio [2] was 8.4 and the IC50 [3] was 100 µM. For the same compound, the IC50 [4] was 3.01 µM, the “Ratio IC50” value [5] was 0.7 and the “Ratio IC50” value [6] was 0.6. For the same compound, the IC50 [7] was 4.3 µM and the selectivity ratio [8] was greater than 46.5.
`COc1cc(OC)c(OC)cc1/C=C/C(=O)c1ccc(/C=C/c2cc(OC)c(OS(=O)(=O)c3cc(Cl)cc(Cl)c3)c(OC)c2)cc1` gave an IC50 [7] greater than 100 µM.
`O=C(/C=C/c1c[nH]c2ccc(Cl)cc12)c1ccc(/C=C/c2ccccc2)cc1` gave an IC50 [7] of 25.6 µM.
Work on `COc1cc(/C=C/c2ccc(/C=C/c3cc(OC)c(O)c(OC)c3)cc2)cc(OC)c1O` yielded an IC50 [7] of 11 µM.
In the case of `COc1cc(OC)c(OC)cc1/C=C/C(=O)c1ccc(/C=C/c2cc(OC)c(OC)c(OC)c2)cc1`, the IC50 [1] is reported as 2.08 µM, the selectivity ratio [2] is reported as 29.8 and the IC50 [3] is reported as 20.5 µM. For the same compound, the IC50 [4] was 2.6 µM, the “Ratio IC50” value [5] was 0.5 and the “Ratio IC50” value [6] was 0.4. It also gave an IC50 [7] of 5.2 µM and a selectivity ratio [8] greater than 38.5.
For `COc1ccc(/C=C/C(=O)c2ccc(/C=C/c3ccc(O)c(OC)c3)cc2)cc1`, the IC50 [7] was 34 µM.
Compound `COc1ccc(/C=C/C(=O)c2ccc(/C=C/c3ccccc3)cc2)cc1` has an IC50 [7] greater than 100 µM.
For `COc1cc(OC)c(OC)cc1/C=C/C(=O)c1cccc(C(=O)/C=C/c2cc(OC)c(OC)cc2OC)c1`, the IC50 [7] was 2.8 µM.
`O=C(/C=C/c1cccs1)c1ccc(/C=C/c2ccccc2)cc1` gave an IC50 [7] of 36.3 µM.
In the case of `COc1cc(OC)c(OC)cc1/C=C/C(=O)c1ccc(/C=C/c2ccc(Cl)cc2)cc1`, the IC50 [7] is reported as greater than 100 µM.
For `COc1ccc(C(=O)/C=C/c2ccc(/C=C/c3cc(OC)c(O)c(OC)c3)cc2)cc1`, the IC50 [7] was 50 µM.
Work on `COc1cc(OC)c(OC)cc1/C=C/C(=O)c1ccc(/C=C/c2ccc(O)cc2)cc1` yielded an IC50 [7] of 10 µM.
Work on `COc1ccc(C(=O)/C=C/c2ccc(/C=C/c3ccc(O)c(OC)c3)cc2)cc1` yielded an IC50 [7] of 66 µM.
